In ChEMBL document CHEMBL3244101, “2-, 3-, and 4-(alpha, alpha, beta, beta-tetrafluorophenethyl)benzylamines. A new class of antiarrhythmic agents” (J Med Chem, 1977):

Legend:
[1] = test system: Canis familiaris; assay: Antiarrhythmic activity in anesthetized acute myocardial infarction dog model assessed as normal ECG complexes at 2.5 mg/kg, iv administered 10 mins prior to infarction measured during 1-hr postinfarction period (reference value: 19%); format: functional, Canis lupus familiaris, Heart
How it was run: (§1)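 Sclerosing agent (tetrafluorohexachlorobutane) injected into the anterior descending coronary artery to produce a multifocal ventricular arrhythmia. Single iv dose 10 min before infarction. Segmented ECG tracings over the 1 h after infarction were scored as the percentage of complexes of sinus origin (normal). Saline controls were run alongside.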

[2] = test system: Canis familiaris; assay: Antiarrhythmic activity in anesthetized acute myocardial infarction dog model assessed as normal ECG complexes at 1.25 mg/kg, iv administered 10 mins prior to infarction measured during 1-hr postinfarction period (reference value: 19%); format: functional, Canis lupus familiaris, Heart; how it was run: as §1
[3] = test system: Canis familiaris; assay: Antiarrhythmic activity in anesthetized acute myocardial infarction dog model assessed as normal ECG complexes at 0.5 mg/kg, iv administered 10 mins prior to infarction measured during 1-hr postinfarction period (reference value: 19%); format: functional, Canis lupus familiaris, Heart; how it was run: as §1
[4] = test system: Canis familiaris; assay: Antiarrhythmic activity in iv dosed anesthetized acute myocardial infarction dog model assessed as protection against ventricular arrhythmia development administered 10 mins prior to infarction measured during 1-hr postinfarction period; format: functional, Canis lupus familiaris, Heart; how it was run: as §1
[5] = test system: Canis familiaris; assay: Antiarrhythmic activity in anesthetized acute myocardial infarction dog model assessed as normal ECG complexes at 0.25 mg/kg, iv administered 10 mins prior to infarction measured during 1-hr postinfarction period (reference value: 19%); format: functional, Canis lupus familiaris, Heart; how it was run: as §1
[6] = test system: Canis familiaris; assay: Antiarrhythmic activity in anesthetized acute myocardial infarction dog model assessed as normal ECG complexes at 5 mg/kg, iv administered 10 mins prior to infarction measured during 1-hr postinfarction period (reference value: 19%); format: functional, Canis lupus familiaris, Heart; how it was run: as §1
[7] = test system: Canis familiaris; assay: Effect on cardiac conduction in anesthetized acute myocardial infarction dog model assessed as increase in PR interval at 2.5 mg/kg, iv administered 10 mins prior to infarction measured after 10 mins (reference value: 0 ms); format: functional, Canis lupus familiaris, Heart
[8] = test system: Canis familiaris; assay: Effect on cardiac conduction in anesthetized acute myocardial infarction dog model assessed as increase in PR interval at 5 mg/kg, iv administered 10 mins prior to infarction measured after 10 mins (reference value: 0 ms); format: functional, Canis lupus familiaris, Heart
[9] = test system: Canis familiaris; assay: Effect on cardiac conduction in anesthetized acute myocardial infarction dog model assessed as increase in QT duration at 2.5 mg/kg, iv administered 10 mins prior to infarction measured after 10 mins (reference value: 2 ms); format: functional, Canis lupus familiaris, Heart
[10] = test system: Canis familiaris; assay: Effect on cardiac conduction in anesthetized acute myocardial infarction dog model assessed as increase in QT duration at 5 mg/kg, iv administered 10 mins prior to infarction measured after 10 mins (reference value: 2 ms); format: functional, Canis lupus familiaris, Heart
[11] = test system: Canis familiaris; assay: Reduction in heart rate in anesthetized acute myocardial infarction dog model at 2.5 mg/kg, iv administered 10 mins prior to infarction (reference value: 6 bpm); format: functional, Canis lupus familiaris
[12] = test system: Canis familiaris; assay: Reduction in heart rate in anesthetized acute myocardial infarction dog model at 5 mg/kg, iv administered 10 mins prior to infarction (reference value: 6 bpm); format: functional, Canis lupus familiaris
[13] = test system: Canis familiaris; assay: Myocardial depressant activity in iv dosed anesthetized dog at higher doses; format: ADME, organism-based, Canis lupus familiaris, Myocardium; conditions: in vivo
[14] = test system: Canis familiaris; assay: Hypotensive activity in iv dosed anesthetized dog at higher doses; format: ADME, organism-based, Canis lupus familiaris; conditions: in vivo
[15] = test system: Canis familiaris; assay: Antiarrhythmic activity in anesthetized acute myocardial infarction dog model assessed as normal ECG complexes at 10 mg/kg, po administered 120 mins prior to infarction measured post-infarction; format: functional, Canis lupus familiaris, Heart
How it was run: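 Oral dosing 120 min before infarction in the same intracoronary tetrafluorohexachlorobutane arrhythmia model. Protection was read from ECG complexes after infarction, as the percentage that were normal.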

[16] = test system: Canis familiaris; assay: Antiarrhythmic activity in anesthetized acute myocardial infarction dog model assessed as normal ECG complexes at 0.06 mg/kg, iv administered 10 mins prior to infarction measured during 1-hr postinfarction period (reference value: 19%); format: functional, Canis lupus familiaris, Heart; how it was run: as §1
[17] = test system: Canis familiaris; assay: Effect on cardiac conduction in anesthetized acute myocardial infarction dog model assessed as increase in PR interval at 0.025 mg/kg/min, iv administered as continuous infusion for 60 mins measured after 10 mins (reference value: 0 ms); format: functional, Canis lupus familiaris, Heart
[18] = test system: Canis familiaris; assay: Effect on cardiac conduction in anesthetized acute myocardial infarction dog model assessed as increase in PR interval at 0.0125 mg/kg/min, iv administered as continuous infusion for 60 mins measured after 10 mins (reference value: 0 ms); format: functional, Canis lupus familiaris, Heart
[19] = test system: Canis familiaris; assay: Effect on cardiac conduction in anesthetized acute myocardial infarction dog model assessed as increase in PR interval at 0.06 mg/kg/min, iv administered as continuous infusion for 60 mins measured after 10 mins (reference value: 0 ms); format: functional, Canis lupus familiaris, Heart
[20] = test system: Canis familiaris; assay: Effect on cardiac conduction in anesthetized acute myocardial infarction dog model assessed as increase in PR interval at 0.03 mg/kg/min, iv administered as continuous infusion for 60 mins measured after 10 mins (reference value: 0 ms); format: functional, Canis lupus familiaris, Heart
[21] = test system: Canis familiaris; assay: Effect on cardiac conduction in anesthetized acute myocardial infarction dog model assessed as increase in QT duration at 0.025 mg/kg/min, iv administered as continuous infusion for 60 mins measured after 10 mins (reference value: 2 ms); format: functional, Canis lupus familiaris, Heart
[22] = test system: Canis familiaris; assay: Effect on cardiac conduction in anesthetized acute myocardial infarction dog model assessed as increase in QT duration at 0.0125 mg/kg/min, iv administered as continuous infusion for 60 mins measured after 10 mins (reference value: 2 ms); format: functional, Canis lupus familiaris, Heart
[23] = test system: Canis familiaris; assay: Effect on cardiac conduction in anesthetized acute myocardial infarction dog model assessed as increase in QT duration at 0.06 mg/kg/min, iv administered as continuous infusion for 60 mins measured after 10 mins (reference value: 2 ms); format: functional, Canis lupus familiaris, Heart
[24] = test system: Canis familiaris; assay: Effect on cardiac conduction in anesthetized acute myocardial infarction dog model assessed as increase in QT duration at 0.03 mg/kg/min, iv administered as continuous infusion for 60 mins measured after 10 mins (reference value: 2 ms); format: functional, Canis lupus familiaris, Heart
[25] = Canis lupus familiaris, Heart, iv, read-out: ED75

SMILES | Activity [1] [%] | Activity [2] [%] | Activity [3] [%] | ED75 [4, 25] [mg/kg] | Activity [5] [%] | also measured
Br.FC(F)(c1ccccc1)C(F)(F)c1cccc(CNCc2ccccc2)c1CNCc1ccccc1 | 99 | 98 | 65 | 0.64 |  | 
Cl.NCc1ccc(C(F)(F)C(F)(F)c2ccccc2)cc1 | 37 |  |  |  |  | 
CNC(C)c1ccccc1C(F)(F)C(F)(F)c1ccccc1.O=C(O)C(O)C(O)C(=O)O (single isomer, unassigned; (-)) |  |  |  |  | 44 | Activity ([3]; 0.5 mg/kg): 84%; ED75 [4]: 0.48 mg/kg
Cl.NCc1ccccc1C(F)(F)C(F)(F)C(F)(F)c1ccccc1 | 83 | 68 |  | 1.8 | 24 | 
Cl.FC(F)(c1ccccc1)C(F)(F)c1ccccc1CNCc1ccccc1 |  |  | 74 | 0.84 | 23 | 
CNCc1ccccc1C(F)(F)C(F)(F)c1ccccc1.Cl | 93 |  | 73 | 0.84 | 38 | 
Cl.NCCc1ccccc1C(F)(F)C(F)(F)c1ccccc1 | 88 |  | 27 | 2 |  | 
CN(C)C(C)(C)c1ccc(C(F)(F)C(F)(F)c2ccccc2)cc1.Cl | 83 | 53 |  | 2.1 |  | 
CNC(C)c1ccccc1C(F)(F)C(F)(F)c1ccccc1.O=C(O)C(O)C(O)C(=O)O (single isomer, unassigned; (+)) |  | 72 |  |  |  | Activity ([3]; 0.5 mg/kg): 26%; ED75 [4]: 2 mg/kg
CN(C)Cc1ccccc1C(F)(F)C(F)(F)c1ccccc1.Cl | 61 |  |  | 4.8 |  | Activity [6]: 75%
O=C1NC(=O)C(c2ccccc2)(c2ccccc2)N1 [PHENYTOIN] | 17 |  |  |  |  | Activity [6]: 40%; Time [7]: 10 ms; Time [8]: 8 ms; Time [9]: 5 ms; Time [10]: 3 ms; Activity [11]: 11 bpm; Activity [12]: 13 bpm; Activity [13]: Toxic; Activity [14]: Toxic
CNC(C)(C)c1ccc(C(F)(F)C(F)(F)c2ccccc2)cc1.Cl | 99 | 86 | 65 | 0.5 | 68 | Activity [15]: >=80%; Activity [16]: 27%
CCN(CC)CC(=O)Nc1c(C)cccc1C [LIDOCAINE] |  |  |  |  |  | Time [17]: 2 ms; Time [18]: 0 ms; Time [19]: 0 ms; Time [20]: 0 ms; Time [21]: 0 ms; Time [22]: 0 ms; Time [23]: 0 ms; Time [24]: 0 ms
CNC(C)c1ccccc1C(F)(F)C(F)(F)c1ccccc1.O=C(O)/C=C\C(=O)O (centres undefined) | 88 | 91 | 59 | 0.88 | 35 | 
CC(N)c1ccc(C(F)(F)C(F)(F)c2ccccc2)cc1.Cl (centres undefined) | 80 | 25 |  | 4 |  | 
